Bioassay records (PubChem BioAssay)
A selection: hits, their analogues and other compounds. The true share with any hit is near 12%.
Lmaj promast – Leishmania major promastigote growth inhibition. 9% of 200,000 active. inhibition, % at 10 µM. Leishmania major promastigotes, resazurin fluorescence viability;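 further: promastigotes grown with compound for 44 hours at 28 °C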
CHOP inhibitor – inhibitors of CHOP induction in ER stress response; CHO-K1 CHOP-promoter luciferase, tunicamycin-induced, 15-18 h; 3.8% of 220,000 active; inhibition, % at 10 µM;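 active means compounds that reduced the stress-induced luciferase reporter signal by more than about 70% of percent inhibition, limit read from the data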
Wee1 stabilizer – blocks degradation of human Wee1 kinase; P30291; HeLa Luc-Wee1K328M stability, luciferase luminescence; 100% = proteasome inhibitor MG132 effect; reporter increase, % at 5 µM; 1.2% of 220,000 active; AID 1321;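 active means activation above the mean of all tested compounds plus 3 SD, set per screening run, cut at about 8.8% in these data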;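 further: cells exposed to compound for 20 h before luminescence read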
Arbovirus inh – blocks arbovirus infection; arbovirus infection cell-based antiviral screen; inhibition, % at 10 µM; 0.37% of 200,000 active; in the data active means inhibition above about 30%
Rad51 HR inh – blocks human Rad51 in homologous recombination; inhibition, % at 10 µM; hRad51 DNA strand exchange, fluorescence dequenching; 0.085% of 200,000 active; AID 1385; Q06609;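 active means inhibition above 40% at the single screening dose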
Target sequence (Q06609 whole entry, looked up): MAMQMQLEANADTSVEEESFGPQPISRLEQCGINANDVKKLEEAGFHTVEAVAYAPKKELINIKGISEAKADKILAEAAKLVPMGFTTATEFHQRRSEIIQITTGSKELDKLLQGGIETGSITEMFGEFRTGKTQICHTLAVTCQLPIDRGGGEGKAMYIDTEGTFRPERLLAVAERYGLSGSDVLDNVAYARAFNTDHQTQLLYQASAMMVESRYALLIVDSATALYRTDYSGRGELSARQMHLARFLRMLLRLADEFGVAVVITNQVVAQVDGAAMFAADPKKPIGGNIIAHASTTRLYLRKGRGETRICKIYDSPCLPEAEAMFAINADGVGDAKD
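Test system – preformed human Rad51 ssDNA filaments · Reagent – Donor/quencher-labelled 47-bp dsDNA substrate · Incubation – 37 °C 15-min filament assembly, 30-min compound preincubation, 15-min exchange · Signal – FRET fluorescence dequenching, excitation 485 nm, emission 520 nm · Read-out – percent inhibition from fluorescence, normalised to plate control and blank means · Benchmarks – plate control and blank wells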
PKD1 kinase inh – inhibitors of human PKD1 kinase; AID 797; Q15139; 0.056% of 200,000 active; PKD1 kinase fluorescence polarization assay; inhibition, % (test concentration not listed)
Hits are given with their value; 0 = inactive; - = no result shown. Unless noted, no stated cut-off is given here; in the data, active means inhibition above about 50%; inactive means the rest.

SMILES	Lmaj promast	CHOP inhibitor	Wee1 stabilizer	Arbovirus inh	Rad51 HR inh	PKD1 kinase inh
N#Cc1ccc(N/N=C/c2cn(-c3ccccc3)nc2-c2ccccc2)c([N+](=O)[O-])c1	0	83	0	0	0	0
Cc1ccccc1C(=O)NNC(=O)CSc1nc(-c2ccccc2)cc(=O)[nH]1	0	0	0	0	0	0
COc1ccc(S(=O)CC(=O)Nc2ccc(Cl)cc2Cl)cc1 (stereo not drawn)	0	0	0	0	0	0
COC(=O)c1cn(Cc2ccccn2)c(=O)c2ccccc12	0	0	0	0	0	0
CC(C)N(C(=O)COC(=O)CNC(=O)c1ccc(Br)cc1)c1ccccc1	0	0	0	0	0	0
Cc1ccc(C(=O)C[n+]2cc(-c3ccc(C)cc3)n3c2CCCCC3)cc1	100.5	0	0	0	-	0
C=CCn1c(SCC(=O)NC2CCS(=O)(=O)C2)nc2scc(C3CC3)c2c1=O (stereo not drawn)	0	0	9.7	0	0	0
Cc1ccc(C)c(N(CC(=O)NC2CCCC2)C(=O)c2cc3cc4cccc(C)c4nc3s2)c1	0	0	0	0	0	0
CC(=O)C1C(c2ccc(Cl)cc2)c2c(noc2C)CC1(C)O (stereo not drawn)	-	0	0	-	-	-
Cc1cc(NC(=O)c2cc3n(n2)C(C(F)(F)F)CC(c2ccco2)N3)n(-c2ccccc2)n1 (stereo not drawn)	0	76	0	0	0	0
O=C(O)C1=C[C@H](c2csc3ccccc23)C[C@H](OCCCCO)O1	0	0	0	0	0	0
CCOC(=O)c1oc2cc(OC(C)=O)ccc2c(=O)c1-c1ccc(OC)c(OC)c1	-	0	9.3	-	0	-
Cc1[nH]c2ccccc2c1N=Nc1cccc(C(=O)O)c1	0	0	0	0	0	0
CCOc1ccc(Br)cc1S(=O)(=O)NCc1ccncc1	0	0	0	0	-	0
Cc1cc(/C=N\NC(=O)CC(=O)NC2CCCCC2)c(C)n1-c1cccc(Cl)c1Cl	95	0	0	0	0	0
O=S(=O)(Nc1nc(CN2CCOCC2)nc2sc3c(c12)CCCC3)c1cc(F)ccc1F	0	0	0	0	0	0
c1ccc(COc2cccc(CNCc3cccs3)c2)cc1	98.3	0	0	0	0	0
CCOc1ccc2nc(SCC(=O)c3ccccc3)sc2c1	0	94	0	0	0	0
Cn1c(=O)c2c(nc(NC3CCCCC3)n2CC(=O)C23CC4CC(CC(C4)C2)C3)n(C)c1=O	0	81	0	0	0	0
CCOC(=O)C1CCN(CCC(=O)Nc2ccc(F)cc2)CC1	70.1	0	0	0	-	0
O=C(c1ccccc1)c1cnc(-c2ccccc2)s1	0	0	10	0	0	0
CC(=O)Nc1ccc(S(=O)(=O)NCC(=O)OCC(=O)N2CCCc3ccccc32)cc1	0	0	0	0	-	0
COc1ccc(-c2cc(C(=O)Nc3cc(C)nn3-c3ccccc3)no2)cc1OC	0	0	0	0	0	0
COc1cc(/C=N/Nc2ccccc2[N+](=O)[O-])cc(OC)c1O	0	0	0	0	0	0
CCOC(=O)c1sc(NC(=O)c2cc(-c3ccccc3)nc3ccccc23)c(C#N)c1C	0	0	0	0	0	0
SMILES	Lmaj promast	CHOP inhibitor	Wee1 stabilizer	Arbovirus inh	Rad51 HR inh	PKD1 kinase inh
S=C(Nc1ccccc1)NC1CCN(Cc2ccccc2)CC1	90.8	0	0	0	0	0
COc1cccc(-c2nc(CS(=O)(=O)CC(=O)Nc3cc(C)ccc3C)c(C)o2)c1	0	77	0	0	0	0
Cc1[nH]c(C)c2c(=O)n(-c3ccccc3)ncc12	0	0	14	0	0	0
CN(C(=O)Cc1c(C(=O)O)n(C)c2ccccc12)c1ccc(F)cc1	0	0	0	0	-	0
C/C(=N/O)c1cc(C(C)(C)C)c(O)c(C(C)(C)C)c1	0	86	0	0	0	0
CCOC(=O)C1=C(C)N(C)C(C)=C(C(=O)OCC)C1c1cccnc1	95	0	0	0	0	0
Cc1cc(N2C(=O)C(O)=C(C(=O)c3cccs3)C2c2ccc(F)cc2)no1 (stereo not drawn)	-	0	0	-	0	-
O=C(Nc1ccc(F)cc1)c1ccccc1S(=O)(=O)c1ccccc1[N+](=O)[O-]	58	0	0	0	0	0
CCOc1cc(/C=C2/NC(=O)N(CC(=O)Nc3cccc(C)c3)C2=O)ccc1OC	0	90	0	0	0	0
O=C(Cn1cc(C(F)(F)F)cc(Cl)c1=O)NCCc1ccc(Cl)cc1Cl	-	74	0	-	0	-
